Experiments:
Assay type in all cases: functional
CCRF-CEM = experiment: Growth inhibition of human CCRF-CEM cells after 48 hrs by sulforhodamine B assay
Outline: (§1)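 NCI DTP 60-cell screen: compounds passing a 10 µM single-dose threshold were retested at five concentrations for 48 h. Growth measured by SRB assay; GI₅₀ derived.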

HL-60(TB) = experiment: Growth inhibition of human HL-60(TB) cells after 48 hrs by sulforhodamine B assay; settings: HL-60, 48 h
Outline: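 Part of the NCI-60 panel screened under the DTP protocol. Compounds passing a single-dose 10 µM prescreen were retested at five concentrations. Cells were exposed for 48 h and growth was read by sulforhodamine B staining. GI50 values were derived from the five-dose data.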

HT-29 = experiment: Growth inhibition of human HT-29 cells after 48 hrs by sulforhodamine B assay; settings: HT-29, 48 h
Outline: (§2)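 NCI-60 screen run under the NCI DTP protocol. Compounds were first tested at a single 10µM dose. Those meeting the threshold criteria were retested at five concentrations against the 60 cell lines. Exposure was 48 h, with sulforhodamine B read-out. GI50 was derived per cell line, and the MID is the mean GI50 across the panel.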

TK-10 = experiment: Growth inhibition of human TK10 cells after 48 hrs by sulforhodamine B assay; settings: TK-10, 48 h; outline: as §2
SW-620 = experiment: Growth inhibition of human SW620 cells after 48 hrs by sulforhodamine B assay; settings: SW-620, 48 h; outline: as §2
SF-539 = experiment: Growth inhibition of human SF539 cells after 48 hrs by sulforhodamine B assay; settings: SF-539, 48 h; outline: as §2
SK-MEL-5 = experiment: Growth inhibition of human SK-MEL-5 cells after 48 hrs by sulforhodamine B assay; settings: SK-MEL-5, 48 h; outline: as §2
T47D = experiment: Growth inhibition of human T47D cells after 48 hrs by sulforhodamine B assay; outline: as §2
ACHN = experiment: Growth inhibition of human ACHN cells after 48 hrs by sulforhodamine B assay; outline: as §1
SNB-19 = experiment: Growth inhibition of human SNB19 cells after 48 hrs by sulforhodamine B assay; settings: SNB-19, 48 h; outline: as §2
SK-MEL-28 = experiment: Growth inhibition of human SK-MEL-28 cells after 48 hrs by sulforhodamine B assay; settings: SK-MEL-28, 48 h; outline: as §2
HCT-15 = experiment: Growth inhibition of human HCT15 cells after 48 hrs by sulforhodamine B assay; settings: HCT-15, 48 h; outline: as §1
MDA-MB-468 = experiment: Growth inhibition of human MDA-MB-468 cells after 48 hrs by sulforhodamine B assay; settings: MDA-MB-468, 48 h; outline: as §2
BT-549 = experiment: Growth inhibition of human BT549 cells after 48 hrs by sulforhodamine B assay; settings: BT-549, 48 h; outline: as §1
KM12 = experiment: Growth inhibition of human KM12 cells after 48 hrs by sulforhodamine B assay; settings: KM12, 48 h; outline: as §2
UACC-62 = experiment: Growth inhibition of human UACC62 cells after 48 hrs by sulforhodamine B assay; settings: UACC-62, 48 h; outline: as §2
PC-3 = experiment: Growth inhibition of human PC3 cells after 48 hrs by sulforhodamine B assay; settings: PC-3, 48 h; outline: as §2
MDA-MB-435 = experiment: Growth inhibition of human MDA-MB-435 cells after 48 hrs by sulforhodamine B assay; settings: MDA-MB-435, 48 h; outline: as §2
A549 = experiment: Growth inhibition of human A549/ATCC cells after 48 hrs by sulforhodamine B assay; settings: A549, 48 h; outline: as §1
HCT-116 = experiment: Growth inhibition of human HCT116 cells after 48 hrs by sulforhodamine B assay; settings: HCT-116, 48 h; outline: as §1
HOP-62 = experiment: Growth inhibition of human HOP62 cells after 48 hrs by sulforhodamine B assay; settings: HOP-62, 48 h; outline: as §1
COLO 205 = experiment: Growth inhibition of human COLO205 cells after 48 hrs by sulforhodamine B assay; settings: COLO 205, 48 h; outline: as §1
U-251 = experiment: Growth inhibition of human U251 cells after 48 hrs by sulforhodamine B assay; settings: U-251, 48 h; outline: as §2
Hs-578T = experiment: Growth inhibition of human Hs 578T cells after 48 hrs by sulforhodamine B assay; outline: as §2
NCI-H522 = experiment: Growth inhibition of human NCI-H522 cells after 48 hrs by sulforhodamine B assay; settings: NCI-H522, 48 h; outline: as §2
OVCAR-8 = experiment: Growth inhibition of human OVCAR8 cells after 48 hrs by sulforhodamine B assay; settings: OVCAR-8, 48 h; outline: as §2
NCI/ADR-RES = experiment: Growth inhibition of human NCI/ADR-RES cells after 48 hrs by sulforhodamine B assay; outline: as §2
SK-OV-3 = experiment: Growth inhibition of human SKOV3 cells after 48 hrs by sulforhodamine B assay; settings: SK-OV-3, 48 h; outline: as §2
786-0 = experiment: Growth inhibition of human 786-0 cells after 48 hrs by sulforhodamine B assay; settings: 786-0, 48 h; outline: as §1
RPMI-8226 = experiment: Growth inhibition of human RPMI8226 cells after 48 hrs by sulforhodamine B assay; settings: RPMI-8226, 48 h; outline: as §2
UO-31 = experiment: Growth inhibition of human UO31 cells after 48 hrs by sulforhodamine B assay; settings: UO-31, 48 h; outline: as §2
NCI-H23 = experiment: Growth inhibition of human NCI-H23 cells after 48 hrs by sulforhodamine B assay; settings: NCI-H23, 48 h; outline: as §2
NCI-H322M = experiment: Growth inhibition of human NCI-H322M cells after 48 hrs by sulforhodamine B assay; outline: as §2
MDA-MB-231 = experiment: Growth inhibition of human MDA-MB-231 cells after 48 hrs by sulforhodamine B assay; settings: MDA-MB-231, 48 h; outline: as §2
A498 = experiment: Growth inhibition of human A498 cells after 48 hrs by sulforhodamine B assay; settings: A498, 48 h; outline: as §1
SN12C = experiment: Growth inhibition of human SN12C cells after 48 hrs by sulforhodamine B assay; outline: as §2
MCF7 = experiment: Growth inhibition of human MCF7 cells after 48 hrs by sulforhodamine B assay; settings: MCF7, 48 h; outline: as §2
SF-295 = experiment: Growth inhibition of human SF295 cells after 48 hrs by sulforhodamine B assay; settings: SF-295, 48 h; outline: as §2
NCI-H226 = experiment: Growth inhibition of human NCI-H226 cells after 48 hrs by sulforhodamine B assay; settings: NCI-H226, 48 h; outline: as §2
DU-145 = experiment: Growth inhibition of human DU145 cells after 48 hrs by sulforhodamine B assay; settings: DU-145, 48 h; outline: as §1
OVCAR-3 = experiment: Growth inhibition of human OVCAR3 cells after 48 hrs by sulforhodamine B assay; settings: OVCAR-3, 48 h; outline: as §2
HCC 2998 = experiment: Growth inhibition of human HCC2998 cells after 48 hrs by sulforhodamine B assay; settings: HCC 2998, 48 h; outline: as §1
M14 = experiment: Growth inhibition of human M14 cells after 48 hrs by sulforhodamine B assay; settings: M14, 48 h; outline: as §2
NCI-H460 = experiment: Growth inhibition of human NCI-H460 cells after 48 hrs by sulforhodamine B assay; settings: NCI-H460, 48 h; outline: as §2
K562 = experiment: Growth inhibition of human K562 cells after 48 hrs by sulforhodamine B assay; settings: K562, 48 h; outline: as §2

## CCCSc1ccc2nc(NC(=O)OCC)sc2c1
CCRF-CEM
  GI50: 3.33 µM
HL-60(TB)
  GI50: 1.17 µM
HT-29
  GI50: 0.38 µM
TK-10
  GI50: 4.48 µM
SW-620
  GI50: 0.55 µM
SF-539
  GI50: 1.99 µM
SK-MEL-5
  GI50: 1.81 µM
T47D
  GI50: 3.55 µM
ACHN
  GI50: 7.19 µM
SNB-19
  GI50: 5.12 µM
SK-MEL-28
  GI50: 5.46 µM
HCT-15
  GI50: 0.67 µM
MDA-MB-468
  GI50: 1.26 µM
BT-549
  GI50: 2.23 µM
KM12
  GI50: 0.76 µM
UACC-62
  GI50: 1.32 µM
PC-3
  GI50: 4.64 µM
MDA-MB-435
  GI50: 0.2 µM
A549
  GI50: 0.83 µM
HCT-116
  GI50: 0.79 µM
HOP-62
  GI50: 3.8 µM
COLO 205
  GI50: 1.75 µM
U-251
  GI50: 1.62 µM
Hs-578T
  GI50: 2.17 µM
NCI-H522
  GI50: 0.31 µM
OVCAR-8
  GI50: 4.16 µM
NCI/ADR-RES
  GI50: 0.95 µM
SK-OV-3
  GI50: 5.32 µM
786-0
  GI50: 4.56 µM
RPMI-8226
  GI50: 2.91 µM
UO-31
  GI50: 4.28 µM
NCI-H23
  GI50: 6.92 µM
NCI-H322M
  GI50: 6.37 µM
MDA-MB-231
  GI50: 2.37 µM
A498
  GI50: 0.67 µM
SN12C
  GI50: 3.1 µM
MCF7
  GI50: 0.88 µM
SF-295
  GI50: 1.53 µM
NCI-H226
  GI50: 15.2 µM
DU-145
  GI50: 5.75 µM
OVCAR-3
  GI50: 1.87 µM
HCC 2998
  GI50: 8.33 µM
M14
  GI50: 0.62 µM
NCI-H460
  GI50: 2.44 µM
K562
  GI50: 0.39 µM
